# Experimental data published in ChEMBL document CHEMBL5705891, “Small-molecule kinase inhibitors provide insight into Mps1 cell cycle function” (Nat Chem Biol, 2010).
# Activity calls are given as the source filed them. The calls are words filed in the database; no cut-off is given here.
# Key:
# [1] = molecular target: Tyrosine-protein kinase Blk (Homo sapiens) (UniProt P51451); test: Inhibition of BLK (unknown origin) assessed as residual enzyme activity at 10 uM by Ambit kinase binding assay relative to control
# [2] = molecular target: Ribosomal protein S6 kinase alpha-5 (Homo sapiens) (UniProt O75582); test: Inhibition of RPS6KA5 kinase domain 2 (unknown origin) assessed as residual enzyme activity at 10 uM by Ambit kinase binding assay relative to control
# [3] = molecular target: Serine/threonine-protein kinase Nek2 (Homo sapiens) (UniProt P51955); test: Inhibition of NEK2 (unknown origin) assessed as residual enzyme activity at 10 uM by Ambit kinase binding assay relative to control
# [4] = molecular target: Serine/threonine-protein kinase 26 (Homo sapiens) (UniProt Q9P289); test: Inhibition of MST4 (unknown origin) assessed as residual enzyme activity at 10 uM by Ambit kinase binding assay relative to control
# [5] = molecular target: Dual specificity mitogen-activated protein kinase kinase 3 (Homo sapiens) (UniProt P46734); test: Inhibition of MEK3 (unknown origin) assessed as residual enzyme activity at 10 uM by Ambit kinase binding assay relative to control
# [6] = molecular target: Aurora kinase B (Homo sapiens) (UniProt Q96GD4); test: Inhibition of Aurora B activation in human U2OS cells by Western blot analysis; format: cell-based
# [7] = molecular target: Tyrosine-protein kinase Fer (Homo sapiens) (UniProt P16591); test: Inhibition of FER (unknown origin) assessed as residual enzyme activity at 10 uM by Ambit kinase binding assay relative to control
# [8] = molecular target: Mitogen-activated protein kinase 7 (Homo sapiens) (UniProt Q13164); test: Inhibition of ERK5 (unknown origin) assessed as residual enzyme activity at 10 uM by Ambit kinase binding assay relative to control
# [9] = molecular target: Serine/threonine-protein kinase 33 (Homo sapiens, UniProt Q9BYT3); test: Inhibition of STK33 (unknown origin) assessed as residual enzyme activity at 10 uM by Ambit kinase binding assay relative to control
# HCT-116 [10] = test: Antiproliferative activity against human HCT-116 with p53-/- cells at 10 uM incubated for 4 days by Syto60 staining based assay; format: functional, cell-based; settings: time 4.0 day
# Summary of the method: (§1)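 Proliferation read by Syto60 nucleic acid stain fluorescence (excitation 635 nm, emission 695 nm) after treatment for up to 96 h. Each time point normalized to its DMSO control. Mean ± SD from 4 independent experiments. Cells kept at 37°C, 5% CO2 in 10% FBS-supplemented medium.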
# [11] = molecular target: Misshapen-like kinase 1 (Homo sapiens) (UniProt Q8N4C8); test: Inhibition of MINK (unknown origin) assessed as residual enzyme activity at 10 uM by Ambit kinase binding assay relative to control
# U2OS [12] = test: Initiation of anaphase in human U2OS cells expressing histone H2B-GFP measured for 60 mins by fluorescence time-lapse microscopy; format: functional, cell-based; settings: dose 5-10 µM
# Summary of the method: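 U2OS H2B-GFP cells were given DMSO or inhibitor and imaged by fluorescence time-lapse at 37°C, 5% CO₂, one frame every 2 min. NEBD-to-anaphase time was scored for 100 cells per population and plotted as cumulative percentage initiating anaphase.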
# A549 = test: Antiproliferative activity against human A549 cells at 10 uM measured after 96 hrs in presence of Z-VAD-FMK by Syto60 staining based assay; format: functional, cell-based
# U2OS [13] = test: Reversal of paclitaxel-induced mitotic arrest in human U2OS cells assessed as Ser10 phosphorylated Histone H3-positive 4c population at 5 uM incubated for 16 hrs by flow cytometry (reference value: 25 %); format: functional
# U2OS [14] = test: Induction of aneuploidy in UTRM10 cells (unknown origin) expressing wild-type LAP-tagged Mps1 at 5 uM treated for 48 hrs by FACS analysis; format: functional, cell-based
# Summary of the method: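 UTRM10 cells expressing RNAi-resistant LAP-Mps1 WT or M602Q were treated with compound or DMSO for 48 h, then DNA content was analysed by FACS.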
# U2OS [15] = test: Induction of chromosome mis-segregation in human U2OS cells expressing histone H2B-GFP at 5 to 10 uM treated for 4 hrs followed by MG132 treatment for 30 to 60 mins and subsequent replacement of medium containing MG132 measured after 30 mins by immunofluoresence analysis; format: functional, cell-based; settings: dose 5-10 µM, time 4.5-5 hrs
# HCT-116 [16] = test: Cytotoxicity against human HCT-116 cells assessed as loss of clonal survival at 5 to 10 uM incubated for 10 days by crystal violet staining based assay; format: functional, cell-based; settings: dose 5-10 µM, time 10.0 day
# Summary of the method: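 Colony outgrowth: cells plated at 200 cells per 60-mm dish, exposed to compound or DMSO vehicle and stained with crystal violet after 10 days. HCT116 grown in McCoy's 5A; A549 and HeLa in DMEM; hTERT-RPE1 in DMEM/F-12. All media had 10% FBS and penicillin/streptomycin, 37°C, 5% CO2. Quantified from 3 independent experiments, mean + SD, Student's t test.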
# HeLa S3 = test: Effect on thymidine-treated human HeLa S3 cell populations after two cell doubling at 10 uM incubated for 4 hrs followed by thymidine release by immunofluorescence imaging analysis; format: functional, cell-based
# HCT-116 [17] = test: Antiproliferative activity against human HCT-116 with p53+/+ cells at 10 uM incubated for 4 days by Syto60 staining based assay; format: functional, cell-based; settings: time 4.0 day; summary of the method: as §1
# [18] = Inhibition of Mps1 in Potoroo PTK2 cells expressing EyFP-tagged human Mad2 assessed as reduction in time spent in mitosis at 10 uM incubated for 1 hr by fluorescence based imaging analysis relative to control; set-up: species or system Pt K2; settings: Potorous tridactylus
# Summary of the method: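 Randomly cycling PtK2 cells stably expressing hsMad2-EYFP were pretreated 1 h with 10 μM inhibitor, DMSO or no treatment. Time-lapse imaging at 37°C, 5% CO₂ scored mitotic duration from NEB to NER. Average time was reported (N=26–29); 95% CI; Student's t test.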
# HCT-116 [19] = test: Induction of accumulation of human HCT-116 cells with <2N DNA content at 10 uM incubated for 4 days by FACS analysis; format: functional, cell-based; settings: time 4.0 day
# Summary of the method: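 HCT116 cells were treated with 10 μM compound or DMSO vehicle for the indicated times up to 96 h, then DNA content was profiled by flow cytometry.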
# U2OS [20] = test: Induction of premature entry into anaphase in thymidine-treated human U2OS cells expressing H2B-GFP and Plk4 overexpression assessed as fragmentary divisions into multiple daughter cells measured for 30 mins by time lapse imaging analysis relative to control; format: functional, cell-based
# Summary of the method: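 Doxycycline-inducible Plk4 U2OS cells expressing H2B-GFP were blocked with thymidine for 18 hrs and released into doxycycline (2 μg·ml⁻¹) for 10 hrs. A second 18-hr thymidine block followed, then release for 6 hrs before 5 μM inhibitor, with or without Plk4 induction. Cells were imaged by time-lapse at 37°C, 5% CO₂, timed from NEBD, and bipolar versus multipolar anaphases were scored. Values are mean ± SD of 3 independent experiments.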
# [21] = molecular target: Protein-tyrosine kinase 2-beta (Homo sapiens, UniProt Q14289); test: Inhibition of PTK2B (unknown origin) assessed as residual enzyme activity at 10 uM by Ambit kinase binding assay relative to control
# HeLa = test: Antiproliferative activity against human HeLa cells at 10 uM measured after 96 hrs in presence of Z-VAD-FMK by Syto60 staining based assay; format: functional, cell-based
# [22] = molecular target: ALK tyrosine kinase receptor (Homo sapiens, UniProt Q9UM73); test: Binding affinity to ALK (unknown origin) assessed as dissociation constant by Ambit kinase binding assay
# Chain of ALK tyrosine kinase receptor (Q9UM73 whole entry): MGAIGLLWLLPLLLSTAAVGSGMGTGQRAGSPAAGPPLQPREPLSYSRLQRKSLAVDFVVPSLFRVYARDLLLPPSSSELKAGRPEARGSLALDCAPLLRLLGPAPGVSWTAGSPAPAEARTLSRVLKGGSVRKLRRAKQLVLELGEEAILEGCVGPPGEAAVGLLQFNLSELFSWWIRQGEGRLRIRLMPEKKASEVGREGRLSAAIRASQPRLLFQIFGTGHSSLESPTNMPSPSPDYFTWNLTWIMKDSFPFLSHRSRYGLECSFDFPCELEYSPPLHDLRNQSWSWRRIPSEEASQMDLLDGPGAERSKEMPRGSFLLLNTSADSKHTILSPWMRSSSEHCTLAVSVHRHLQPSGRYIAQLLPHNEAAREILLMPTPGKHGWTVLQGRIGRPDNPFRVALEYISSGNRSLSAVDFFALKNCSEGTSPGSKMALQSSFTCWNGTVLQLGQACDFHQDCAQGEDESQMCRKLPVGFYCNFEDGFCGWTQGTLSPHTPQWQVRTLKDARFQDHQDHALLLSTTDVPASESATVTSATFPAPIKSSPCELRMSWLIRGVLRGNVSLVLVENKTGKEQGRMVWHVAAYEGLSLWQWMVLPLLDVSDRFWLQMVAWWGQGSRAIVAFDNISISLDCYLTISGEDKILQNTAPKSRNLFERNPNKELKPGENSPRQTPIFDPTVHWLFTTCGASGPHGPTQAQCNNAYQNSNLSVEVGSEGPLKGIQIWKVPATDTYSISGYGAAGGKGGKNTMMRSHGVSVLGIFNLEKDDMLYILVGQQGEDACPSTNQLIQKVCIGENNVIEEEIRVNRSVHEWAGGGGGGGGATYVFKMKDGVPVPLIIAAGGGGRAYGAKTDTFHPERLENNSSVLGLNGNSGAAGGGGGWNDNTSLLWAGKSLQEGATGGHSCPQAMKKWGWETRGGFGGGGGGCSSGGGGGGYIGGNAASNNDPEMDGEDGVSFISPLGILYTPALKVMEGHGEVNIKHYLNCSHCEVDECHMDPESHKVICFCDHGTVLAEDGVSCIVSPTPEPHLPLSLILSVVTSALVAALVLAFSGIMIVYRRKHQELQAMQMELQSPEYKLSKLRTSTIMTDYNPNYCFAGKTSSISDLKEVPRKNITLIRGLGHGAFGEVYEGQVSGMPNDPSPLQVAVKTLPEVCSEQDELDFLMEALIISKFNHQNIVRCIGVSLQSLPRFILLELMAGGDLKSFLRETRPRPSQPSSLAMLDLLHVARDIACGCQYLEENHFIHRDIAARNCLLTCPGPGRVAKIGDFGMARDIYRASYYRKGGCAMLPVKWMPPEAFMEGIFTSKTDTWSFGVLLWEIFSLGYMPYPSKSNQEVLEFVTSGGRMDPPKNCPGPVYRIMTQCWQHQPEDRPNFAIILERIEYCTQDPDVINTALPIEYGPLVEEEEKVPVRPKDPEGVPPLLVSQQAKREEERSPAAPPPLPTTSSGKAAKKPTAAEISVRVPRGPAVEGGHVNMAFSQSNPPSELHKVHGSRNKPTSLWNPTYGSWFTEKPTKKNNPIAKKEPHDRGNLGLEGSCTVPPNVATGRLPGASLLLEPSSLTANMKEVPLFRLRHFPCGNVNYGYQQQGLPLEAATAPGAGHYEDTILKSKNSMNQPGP
# Chain of Serine/threonine-protein kinase Nek2 (Homo sapiens) (P51955 whole entry): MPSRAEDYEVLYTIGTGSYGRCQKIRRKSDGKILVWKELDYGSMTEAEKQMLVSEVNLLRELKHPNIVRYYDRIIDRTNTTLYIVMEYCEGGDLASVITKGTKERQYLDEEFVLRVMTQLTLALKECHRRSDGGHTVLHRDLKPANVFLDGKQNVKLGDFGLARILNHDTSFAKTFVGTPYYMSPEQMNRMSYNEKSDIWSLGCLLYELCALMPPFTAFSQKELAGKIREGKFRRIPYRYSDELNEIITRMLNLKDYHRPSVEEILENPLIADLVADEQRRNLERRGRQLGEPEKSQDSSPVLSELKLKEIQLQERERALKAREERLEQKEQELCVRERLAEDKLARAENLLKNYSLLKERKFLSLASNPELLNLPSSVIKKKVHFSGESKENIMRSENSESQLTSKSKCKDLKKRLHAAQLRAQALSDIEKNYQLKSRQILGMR
# Chain of Serine/threonine-protein kinase 26 (Homo sapiens) (Q9P289 2-416 limits assumed): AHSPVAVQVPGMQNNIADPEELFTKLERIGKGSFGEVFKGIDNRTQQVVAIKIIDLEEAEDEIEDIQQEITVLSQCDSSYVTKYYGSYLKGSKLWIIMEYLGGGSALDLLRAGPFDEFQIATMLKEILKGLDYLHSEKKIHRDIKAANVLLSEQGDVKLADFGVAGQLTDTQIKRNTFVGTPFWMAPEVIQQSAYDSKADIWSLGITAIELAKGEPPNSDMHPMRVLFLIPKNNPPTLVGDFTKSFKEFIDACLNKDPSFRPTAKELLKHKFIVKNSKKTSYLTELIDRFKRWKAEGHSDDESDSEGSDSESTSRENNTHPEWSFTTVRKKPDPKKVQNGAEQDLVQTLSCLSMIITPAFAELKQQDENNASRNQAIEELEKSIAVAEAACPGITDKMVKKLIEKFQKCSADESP
# Chain of Tyrosine-protein kinase Blk (Homo sapiens) (P51451 2-505 limits assumed): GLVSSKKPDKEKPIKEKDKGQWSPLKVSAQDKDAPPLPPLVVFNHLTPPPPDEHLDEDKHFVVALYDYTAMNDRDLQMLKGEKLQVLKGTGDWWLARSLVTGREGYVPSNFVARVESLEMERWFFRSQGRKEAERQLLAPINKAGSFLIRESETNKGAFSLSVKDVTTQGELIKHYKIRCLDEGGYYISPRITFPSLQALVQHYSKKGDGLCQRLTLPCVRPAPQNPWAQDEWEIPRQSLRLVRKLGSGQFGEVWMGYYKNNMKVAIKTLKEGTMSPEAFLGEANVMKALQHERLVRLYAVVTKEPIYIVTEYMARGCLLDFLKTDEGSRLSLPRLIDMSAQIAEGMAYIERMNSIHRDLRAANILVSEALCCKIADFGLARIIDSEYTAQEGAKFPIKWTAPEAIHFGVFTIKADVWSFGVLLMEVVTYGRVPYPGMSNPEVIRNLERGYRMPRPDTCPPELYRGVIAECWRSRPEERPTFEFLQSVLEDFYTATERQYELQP
# Chain of Ribosomal protein S6 kinase alpha-5 (Homo sapiens) (O75582 whole entry, looked up, the tested form may be a part): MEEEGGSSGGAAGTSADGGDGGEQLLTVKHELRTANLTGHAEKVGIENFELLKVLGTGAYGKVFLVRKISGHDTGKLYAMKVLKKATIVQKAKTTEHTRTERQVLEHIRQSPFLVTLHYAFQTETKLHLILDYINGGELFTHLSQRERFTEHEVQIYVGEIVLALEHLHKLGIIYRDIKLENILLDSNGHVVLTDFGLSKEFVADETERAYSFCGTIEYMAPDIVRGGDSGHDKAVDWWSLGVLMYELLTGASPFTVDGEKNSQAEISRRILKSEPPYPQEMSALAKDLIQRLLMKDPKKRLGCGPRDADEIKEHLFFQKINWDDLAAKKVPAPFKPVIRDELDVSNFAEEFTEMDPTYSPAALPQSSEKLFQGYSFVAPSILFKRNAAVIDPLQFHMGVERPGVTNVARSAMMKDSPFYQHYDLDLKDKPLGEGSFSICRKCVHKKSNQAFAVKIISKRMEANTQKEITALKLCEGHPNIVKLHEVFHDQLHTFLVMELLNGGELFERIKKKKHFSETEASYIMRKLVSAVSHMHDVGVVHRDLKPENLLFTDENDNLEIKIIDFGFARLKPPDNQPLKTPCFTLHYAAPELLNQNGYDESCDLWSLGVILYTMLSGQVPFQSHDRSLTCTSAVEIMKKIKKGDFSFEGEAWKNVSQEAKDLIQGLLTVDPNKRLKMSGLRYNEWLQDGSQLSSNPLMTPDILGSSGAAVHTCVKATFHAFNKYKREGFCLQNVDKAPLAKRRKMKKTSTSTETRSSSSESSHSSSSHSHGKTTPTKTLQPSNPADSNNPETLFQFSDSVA
# Chain of Dual specificity mitogen-activated protein kinase kinase 3 (Homo sapiens) (P46734 whole entry): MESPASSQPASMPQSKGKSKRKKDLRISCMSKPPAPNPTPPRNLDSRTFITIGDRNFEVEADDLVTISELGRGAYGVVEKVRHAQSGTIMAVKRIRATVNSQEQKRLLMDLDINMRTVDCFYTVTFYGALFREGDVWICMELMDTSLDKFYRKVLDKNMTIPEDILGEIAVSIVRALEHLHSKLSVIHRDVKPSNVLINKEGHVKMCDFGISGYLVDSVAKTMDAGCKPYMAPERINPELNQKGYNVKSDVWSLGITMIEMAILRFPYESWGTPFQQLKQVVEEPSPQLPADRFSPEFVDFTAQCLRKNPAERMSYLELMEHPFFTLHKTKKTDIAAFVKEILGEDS
# Chain of Mitogen-activated protein kinase 7 (Homo sapiens) (Q13164 2-816 limits assumed): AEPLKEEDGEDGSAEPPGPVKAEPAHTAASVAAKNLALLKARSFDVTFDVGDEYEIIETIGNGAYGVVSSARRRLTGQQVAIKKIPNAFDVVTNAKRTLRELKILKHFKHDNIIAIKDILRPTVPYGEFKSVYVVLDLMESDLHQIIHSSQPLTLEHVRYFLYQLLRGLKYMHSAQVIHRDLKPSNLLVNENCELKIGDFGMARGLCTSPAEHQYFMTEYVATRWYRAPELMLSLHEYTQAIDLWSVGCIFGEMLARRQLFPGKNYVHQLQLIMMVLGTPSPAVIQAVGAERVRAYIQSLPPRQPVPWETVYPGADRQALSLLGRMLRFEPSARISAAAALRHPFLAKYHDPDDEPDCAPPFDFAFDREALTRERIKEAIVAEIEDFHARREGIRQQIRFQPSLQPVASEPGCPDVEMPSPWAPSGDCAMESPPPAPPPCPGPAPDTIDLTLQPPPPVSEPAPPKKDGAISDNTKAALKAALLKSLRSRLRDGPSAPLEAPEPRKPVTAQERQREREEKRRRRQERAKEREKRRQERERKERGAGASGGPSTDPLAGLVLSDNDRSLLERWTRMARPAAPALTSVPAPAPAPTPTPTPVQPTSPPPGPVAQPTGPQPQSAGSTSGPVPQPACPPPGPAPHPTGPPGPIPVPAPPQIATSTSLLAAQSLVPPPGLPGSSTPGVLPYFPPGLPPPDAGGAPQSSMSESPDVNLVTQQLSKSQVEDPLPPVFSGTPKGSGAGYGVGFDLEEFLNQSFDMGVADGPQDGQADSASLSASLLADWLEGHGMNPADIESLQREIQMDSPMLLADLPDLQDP
smiles,measurement,setting,value
O=C1c2ccccc2-c2n[nH]c3cccc1c23,Activity,[1],12%
same,Activity,[2],12%
same,Activity,[3],27%
same,Activity,[4],2.4%
same,Activity,[5],6%
COc1cc(N2CCC(O)CC2)ccc1Nc1cc(Nc2ccccc2S(=O)(=O)C(C)C)c2cc[nH]c2n1,inhibition,[6],Active
same,Activity,[7],16%
same,Activity,[8],11%
same,Activity,[9],12%
same,Activity,HCT-116 [10],Active
same,Activity,[11],34%
same,Activity,U2OS [12],Dose-Dependent Effect
same,Activity,A549,Active
same,Activity,U2OS [13],15%
same,Activity,U2OS [14],Active
same,Activity,U2OS [15],Active
same,Activity,HCT-116 [16],Active
same,Activity,HeLa S3,inactive
same,Activity,HCT-116 [17],Active
same,inhibition at 10 µM,[18],~40%
same,Activity,HCT-116 [19],Active
same,Activity,U2OS [20],Active
same,Activity,[21],0.1%
same,Activity,HeLa,Active
same,Kd,[22],21 nM
